Read-outs that look alike come from different tables or passages of the source. Ends that are not written are not given here. * marks the point of attachment. Biotin = O=C1N[C@H]2[C@H](CS[C@H]2CCCCC(=O)*)N1
Key:
[1] = target: T1, mCD1 (Mus musculus, UniProt P11609); experiment: SPR competition: mCD1 binding to biotin-P99 chip; settings: mCD1 1.8–2 μM
[2] = target: T1, mCD1; type: binding; settings: competitor preincubated with protein in solution
[3] = test system: NK T cells; settings: cited from earlier work
[4] = test system: 3C3 mouse NK T cell hybridoma; experiment: Competition for α-GalCer presentation by plate-bound hCD1d; type: cell-based; settings: data not shown
Procedure, shortened: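 Gangliosides dissolved in PBS were added to soluble insect-cell-derived hCD1d before α-GalCer. The mixture was coated onto plates 2 h at 37°C and washed five times in PBS. 3C3 hybridoma cells (5 × 10⁴/well) were cultured 16 h, and IL-2 was measured by ELISA.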

[5] = target: T2, hCD1d (Homo sapiens, UniProt P15813); type: binding; settings: competitor preincubated with protein in solution
[6] = test system: 3C3 mouse NK T cell hybridoma; experiment: Competition for α-GalCer presentation by plate-bound mCD1 to 3C3 hybridoma; type: cell-based; settings: 1 μg/well mCD1 preincubated with 25 ng/well α-GalCer
[7] = test system: Vα14+ mouse NK T cell hybridomas N38-2H4 and DN3A4-1.4; experiment: Recognition of antigen on immobilized mCD1 by Vβ7; type: cell-based; settings: data not shown
[8] = test system: 3C3 mouse NK T cell hybridoma; experiment: Antigen presentation by plate-bound hCD1d to 3C3 hybridoma, IL-2 release ELISA; type: cell-based; settings: 1 μg/well plate-bound hCD1d preincubated with 100 ng lipid
Procedure, shortened: (§1)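 Soluble CD1d–β2m heterodimers came from stably cotransfected Drosophila SC2 cells induced 3 d with 0.7 mM CuSO₄, purified on Ni-NTA then Mono Q. Plates were coated 2 h at 37°C with 1 µg/well protein premixed with lipid in PBS. Controls were protein with DMSO (0.25–1% final) or lipid alone. After five PBS washes, 5 × 10⁴ 3C3 cells/well were added; IL-2 was measured by ELISA after 16 h.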

[9] = test system: 3C3 mouse NK T cell hybridoma; experiment: Antigen presentation by plate-bound mCD1 to 3C3 hybridoma, IL-2 release ELISA; type: cell-based; settings: 1 μg/well plate-bound mCD1 preincubated with 100 ng lipid
Procedure, shortened: as §1

[10] = test system: DN3A4-1.2 NK T hybridoma; experiment: Stimulation of 1.2 hybridoma by plates coated with soluble CD1d, IL-2 release; type: cell-based, mouse; settings: 50 ng/well α-GalCer
Procedure, shortened: (§2)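 Plates were coated 2 h at 37°C with 1 µg/well soluble mCD1 or hCD1d (insect-cell-derived), either alone or premixed in PBS with 50 ng/well α-GalCer. After five PBS washes, 5 × 10⁴ hybridoma cells/well were added. IL-2 was quantified after 16 h by sandwich ELISA against a recombinant IL-2 standard (detection limit 0.1 U/ml). Representative of five experiments.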

[11] = test system: 3C3 mouse NK T cell hybridoma; type: cell-based; settings: mCD1+ A20 cells pulsed with 100 ng/ml lipid; 16 h
[12] = target: T2, hCD1d; experiment: SPR; type: binding
[13] = test system: N38-2C12 NK T hybridoma; experiment: Stimulation of 2C12 hybridoma by plates coated with soluble CD1d, IL-2 release; type: cell-based, mouse; settings: 50 ng/well α-GalCer
Procedure, shortened: as §2

[14] = Solubility in aqueous solution; type: physicochemical; settings: must be dissolved in DMSO-containing solutions
[15] = test system: mCD1-restricted CTLs; settings: cited from earlier work
[16] = target: T1, mCD1; experiment: SPR; type: binding
[17] = target: T3, soluble mCD1–mβ2m heterodimer (mouse, UniProt P11609 22-305; P01887 21-119); experiment: SPR
T3 sequence (looked up) 1: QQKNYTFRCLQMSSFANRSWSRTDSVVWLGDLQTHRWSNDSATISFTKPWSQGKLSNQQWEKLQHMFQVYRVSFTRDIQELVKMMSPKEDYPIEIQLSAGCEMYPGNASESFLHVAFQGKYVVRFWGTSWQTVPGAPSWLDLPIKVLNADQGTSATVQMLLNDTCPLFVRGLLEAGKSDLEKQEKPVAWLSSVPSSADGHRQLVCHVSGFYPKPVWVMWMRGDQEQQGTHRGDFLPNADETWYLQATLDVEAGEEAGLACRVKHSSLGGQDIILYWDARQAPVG
T3 sequence (looked up) 2: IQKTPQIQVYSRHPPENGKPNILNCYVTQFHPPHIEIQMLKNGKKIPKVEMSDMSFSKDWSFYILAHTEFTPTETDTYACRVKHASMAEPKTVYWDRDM

In the case of YEHDFHHIREWGNHWKNCLAVM [P99], the “inhibition of mCD1 binding to immobilized biotin-P99” value [1] is listed as “inhibited by increasing concentrations”, the “inhibition of mCD1 binding to biotin–α-GalCer or biotin–β-GalCer chip” value [2] is listed as “does not affect” and the “prevention of α-GalCer recognition by NK T cells” value [3] is listed as “neither P99 nor an ovalbumin peptide could prevent”.

In the case of GD1a, the “inhibition of α-GalCer presentation” value [4] is reported as “could inhibit”, the “inhibition of mCD1 binding to biotin–α-GalCer or biotin–β-GalCer chip” value [2] is reported as “could inhibit” and the “inhibition of hCD1d binding to biotin–α-GalCer or biotin–β-GalCer chip” value [5] is reported as “could inhibit”. The “inhibition of α-GalCer presentation” value [6] was “could inhibit”.

In the case of `CCCCCCCCCCCCCCCCCCCCCCCCCC(=O)N[C@@H](CO[C@H]1O[C@H](CO)[C@H](O)[C@H](O)[C@H]1O)[C@H](O)[C@H](O)CCCCCCCCCCCCCC` [α-GalCer, α-galactosyl ceramide], the “recognition when presented by immobilized mCD1” value [7] is reported as “could recognize”, the “presentation to 3C3 hybridoma (IL-2 release)” value (from here on “presentation to 3C3 hybridoma”) [8] is reported as “could both present” and the “presentation to 3C3 hybridoma” value [9] is reported as “could both present”. For the same molecule, the “effect on response to plate-bound CD1d” value [10] was “can be enhanced”, the “presentation to 3C3 hybridoma” value [11] was “can present” and the koff ([12]; read-out: k off (fast)) was 0.08 s⁻¹. For the same molecule, the koff ([12]; read-out: k off (slow)) was 0.004 s⁻¹, the “effect on response to plate-bound CD1d” value [13] was “can be enhanced” and the solubility [14] was “much less soluble than the gangliosides”. For the same molecule, the “effect on ovalbumin peptide recognition” value [15] was “did not affect”, the koff ([16]; read-out: k off (fast)) was 0.1 s⁻¹ and the koff ([16]; read-out: k off (slow)) was 0.004 s⁻¹.

In the case of `CC(=O)N[C@H]1[C@H](O[C@H]2[C@@H](O)[C@@H](CO)O[C@@H](O[C@@H]([C@H](O)[C@@H](O)C=O)[C@H](O)CO)[C@@H]2O)O[C@H](CO[C@]2(C(=O)O)C[C@H](O)[C@@H](NC(C)=O)[C@H]([C@H](O)[C@H](O)CO)O2)[C@@H](O)[C@@H]1O[C@@H]1O[C@H](CO)[C@H](O)[C@H](O[C@]2(C(=O)O)C[C@H](O)[C@@H](NC(C)=O)[C@H]([C@H](O)[C@H](O)CO)O2)[C@H]1O` [disialyllacto-N-tetraose, α-Neu5Ac-[2→3]-β-Gal-[1→3]-(α-Neu5Ac-[2→6])-β-GlcNac-[1→3]-β-Gal-[1→4]-Glc], the “inhibition of α-GalCer presentation” value [6] is reported as “did not inhibit” and the “inhibition of α-GalCer presentation” value ([6]; listed as control hexasaccharide) is reported as “has no effect”.

For Biotin-YEHDFHHIREWGNHWKNCLAVM [NH2 terminus biotinylated P99 peptide], the koff [17] was 0.005 to 0.008 s⁻¹.

From article PMC2195664 (The Journal of Experimental Medicine, 1999)
